Results published in ChEMBL document CHEMBL1127430, “Novel zinc chelators which inhibit the binding of HIV-EP1 (HIV enhancer binding protein) to NF-kappa B recognition sequence” (J Med Chem, 1994).

What was measured:
[1] = target: Zinc finger protein 40 (Homo sapiens) (UniProt P15822); experiment: Inhibition of human DNA binding to HIV-EP1 (enhancer binding protein) at 0.1 mM concentration
[2] = target: Zinc finger protein 40 (Homo sapiens) (UniProt P15822); experiment: Inhibition of human DNA binding to HIV-EP1 (enhancer binding protein) at 0.4 mM concentration
[3] = target: Zinc finger protein 40 (Homo sapiens) (UniProt P15822); experiment: Inhibition of human DNA binding to HIV-EP1 (enhancer binding protein) at 0.7 mM concentration and 0.7 mM of ZnSO4
How it was run: (§1)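 Same HIV-EP1 κB-site binding assay: protein with ligand and poly(dI-dC), 30 min at room temperature, in H2O-CH3OH (96:4), then labelled κB oligonucleotide. ZnSO4 at the stated level was introduced either during or after the ligand inhibition reaction. Read-out is percentage of HIV-EP1 bound to DNA.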

[4] = target: Zinc finger protein 40 (Homo sapiens) (UniProt P15822); experiment: Inhibition of human DNA binding to HIV-EP1 (enhancer binding protein) at 0.01 mM concentration
[5] = target: Zinc finger protein 40 (Homo sapiens) (UniProt P15822); experiment: Inhibition of human DNA binding to HIV-EP1 (enhancer binding protein) at 0.05 mM concentration
[6] = target: Zinc finger protein 40 (Homo sapiens) (UniProt P15822); experiment: Inhibition of human DNA binding to HIV-EP1 (enhancer binding protein) at 1.0 mM concentration
[7] = target: Zinc finger protein 40 (Homo sapiens) (UniProt P15822); experiment: Inhibition of human DNA binding to HIV-EP1 (enhancer binding protein) at 0.7 mM concentration and 2.1 mM of ZnSO4; how it was run: as §1
[8] = target: Zinc finger protein 40 (Homo sapiens) (UniProt P15822); experiment: Inhibition of human DNA binding to HIV-EP1 (enhancer binding protein) at 0.7 mM concentration
[9] = target: Zinc finger protein 40 (Homo sapiens) (UniProt P15822); conditions: 4.0 mM

Chain of Zinc finger protein 40 (Homo sapiens) (P15822 whole entry, looked up): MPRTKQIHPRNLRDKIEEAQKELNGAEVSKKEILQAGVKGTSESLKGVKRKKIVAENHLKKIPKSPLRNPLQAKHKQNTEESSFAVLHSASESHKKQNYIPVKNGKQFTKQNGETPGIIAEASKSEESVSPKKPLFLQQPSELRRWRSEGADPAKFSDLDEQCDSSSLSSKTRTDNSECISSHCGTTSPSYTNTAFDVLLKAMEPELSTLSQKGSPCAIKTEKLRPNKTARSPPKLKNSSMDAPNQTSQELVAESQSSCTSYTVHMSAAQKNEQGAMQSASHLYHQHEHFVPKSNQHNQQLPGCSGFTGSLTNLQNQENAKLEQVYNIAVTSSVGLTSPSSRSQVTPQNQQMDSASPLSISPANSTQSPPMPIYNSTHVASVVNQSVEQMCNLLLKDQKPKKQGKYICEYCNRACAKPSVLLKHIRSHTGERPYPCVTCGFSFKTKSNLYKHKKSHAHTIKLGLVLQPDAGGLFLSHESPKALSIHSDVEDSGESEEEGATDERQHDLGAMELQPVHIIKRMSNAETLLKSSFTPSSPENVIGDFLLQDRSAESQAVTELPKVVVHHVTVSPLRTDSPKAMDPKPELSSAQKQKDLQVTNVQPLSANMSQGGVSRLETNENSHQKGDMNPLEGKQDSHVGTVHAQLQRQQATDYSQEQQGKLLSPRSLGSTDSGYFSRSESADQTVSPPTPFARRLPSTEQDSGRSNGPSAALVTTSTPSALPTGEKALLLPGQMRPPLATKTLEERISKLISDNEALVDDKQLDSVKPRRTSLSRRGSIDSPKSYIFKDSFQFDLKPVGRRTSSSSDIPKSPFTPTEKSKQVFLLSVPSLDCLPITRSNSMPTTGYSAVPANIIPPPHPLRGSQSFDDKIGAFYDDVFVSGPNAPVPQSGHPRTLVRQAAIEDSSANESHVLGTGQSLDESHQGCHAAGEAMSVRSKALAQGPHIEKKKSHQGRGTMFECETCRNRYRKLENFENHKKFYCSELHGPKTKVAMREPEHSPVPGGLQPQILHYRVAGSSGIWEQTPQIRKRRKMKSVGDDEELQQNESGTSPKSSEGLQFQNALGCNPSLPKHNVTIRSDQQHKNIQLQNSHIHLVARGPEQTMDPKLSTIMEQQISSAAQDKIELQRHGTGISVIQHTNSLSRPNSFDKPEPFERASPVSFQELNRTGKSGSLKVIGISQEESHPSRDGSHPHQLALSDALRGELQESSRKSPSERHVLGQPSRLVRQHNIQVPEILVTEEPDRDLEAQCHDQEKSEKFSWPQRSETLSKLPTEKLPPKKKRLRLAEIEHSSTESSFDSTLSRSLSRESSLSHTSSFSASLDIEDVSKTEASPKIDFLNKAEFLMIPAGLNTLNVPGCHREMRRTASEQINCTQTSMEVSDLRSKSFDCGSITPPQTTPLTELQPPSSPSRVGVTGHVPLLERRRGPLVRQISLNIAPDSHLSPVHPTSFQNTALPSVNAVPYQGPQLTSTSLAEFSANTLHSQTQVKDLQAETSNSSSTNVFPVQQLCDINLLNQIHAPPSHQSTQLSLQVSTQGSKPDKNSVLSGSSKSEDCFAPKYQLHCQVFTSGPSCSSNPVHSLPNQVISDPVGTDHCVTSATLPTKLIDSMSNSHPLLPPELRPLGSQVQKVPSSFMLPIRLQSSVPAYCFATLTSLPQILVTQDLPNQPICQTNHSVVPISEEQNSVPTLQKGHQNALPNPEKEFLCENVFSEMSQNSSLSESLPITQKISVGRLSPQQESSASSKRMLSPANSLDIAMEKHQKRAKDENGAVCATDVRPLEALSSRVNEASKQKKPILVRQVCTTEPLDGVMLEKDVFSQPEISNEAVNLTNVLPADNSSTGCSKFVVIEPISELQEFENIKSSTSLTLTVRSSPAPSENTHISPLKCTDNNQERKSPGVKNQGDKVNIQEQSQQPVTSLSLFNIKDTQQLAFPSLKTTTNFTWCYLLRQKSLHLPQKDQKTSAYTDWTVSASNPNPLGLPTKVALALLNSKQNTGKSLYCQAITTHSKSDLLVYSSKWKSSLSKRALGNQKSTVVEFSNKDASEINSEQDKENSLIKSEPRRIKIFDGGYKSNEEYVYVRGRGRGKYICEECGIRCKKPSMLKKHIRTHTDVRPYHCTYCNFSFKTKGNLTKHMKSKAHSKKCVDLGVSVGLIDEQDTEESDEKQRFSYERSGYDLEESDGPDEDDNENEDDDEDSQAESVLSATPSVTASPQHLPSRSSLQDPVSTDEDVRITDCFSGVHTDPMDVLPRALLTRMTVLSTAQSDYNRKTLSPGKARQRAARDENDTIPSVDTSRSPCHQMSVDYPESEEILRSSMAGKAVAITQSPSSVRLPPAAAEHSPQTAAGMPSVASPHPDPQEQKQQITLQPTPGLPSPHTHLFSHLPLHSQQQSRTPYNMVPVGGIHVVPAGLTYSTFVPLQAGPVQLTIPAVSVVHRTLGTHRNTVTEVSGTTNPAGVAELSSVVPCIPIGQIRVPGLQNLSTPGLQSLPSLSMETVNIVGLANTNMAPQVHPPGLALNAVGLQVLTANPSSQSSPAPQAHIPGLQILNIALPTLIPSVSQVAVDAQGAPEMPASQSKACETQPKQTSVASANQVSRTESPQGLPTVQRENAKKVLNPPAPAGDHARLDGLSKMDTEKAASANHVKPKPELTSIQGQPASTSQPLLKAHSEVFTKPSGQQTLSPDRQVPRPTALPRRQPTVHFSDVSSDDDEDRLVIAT

SMILES | Binding [1] | Binding [2] | Binding [3] | Binding [4] | Binding [5] | Binding [6] | Binding [7] | Binding [8] | Binding [9]
COC(=O)[C@H](Cc1c[nH]cn1)NCc1cc(N(C)C)cc(CN[C@@H](Cc2c[nH]cn2)C(=O)OC)n1 | 68% | 4% | 100% | 100% | 81% | 0% | 100% | 0% | 
O=C(O)CN(CCN(CC(=O)O)CC(=O)O)CC(=O)O |  |  |  |  |  | 33% |  |  | 16%
